# Reference: ChEMBL document CHEMBL2311448, “Enantioselective synthesis of derivatives and structure-activity relationship study in the development of NA255 as a novel host-targeting anti-HCV agent” (Bioorg Med Chem Lett, 2013)
# Key:
# [1] = Cytotoxicity against human Hepatoma cells; type: cell-based
# [2] = Half life in Sprague-Dawley rat plasma at 10 mg/kg, sc; type: ADME, organism-based; set-up: dose 10 mg/kg, route subcutaneous
# Summary of the method: (§1)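 Male Sprague–Dawley rats got a single subcutaneous dose of 10 mg/kg (n = 2) in 10% PEG300–10% HPCD in water. Plasma and liver concentrations were measured over time after dosing. Footnotes mark concentrations taken at 0.5 h and at 2 h postdosing. One compound was given as its tri-sodium salt.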
# [3] = Cmax in Sprague-Dawley rat plasma at 10 mg/kg, sc at 0.5 hrs; type: ADME, organism-based; set-up: dose 10 mg/kg, route subcutaneous; summary of the method: as §1
# [4] = Cmax in Sprague-Dawley rat liver at 10 mg/kg, sc at 2 hrs; type: ADME, organism-based; set-up: dose 10 mg/kg, route subcutaneous; summary of the method: as §1
# [5] = AUC in Sprague-Dawley rat plasma at 10 mg/kg, sc; type: ADME, organism-based; set-up: dose 10 mg/kg, route subcutaneous; summary of the method: as §1
# [6] = Half life in Sprague-Dawley rat liver at 10 mg/kg, sc; type: ADME, organism-based; set-up: dose 10 mg/kg, route subcutaneous; summary of the method: as §1
# [7] = Mean residence time in Sprague-Dawley rat liver at 10 mg/kg, sc; type: ADME, organism-based; set-up: dose 10 mg/kg, route subcutaneous; summary of the method: as §1
# [8] = Mean residence time in Sprague-Dawley rat plasma at 10 mg/kg, sc; type: ADME, organism-based; set-up: dose 10 mg/kg, route subcutaneous; summary of the method: as §1
# [9] = AUC in Sprague-Dawley rat liver at 10 mg/kg, sc; type: ADME, organism-based; set-up: dose 10 mg/kg, route subcutaneous; summary of the method: as §1
# [10] = test system: Hepatitis C virus; assay: Antiviral activity against HCV infected in human hepatoma cells assessed as inhibition of viral replication; type: functional, organism-based, Hepacivirus hominis
compound,measurement,setting,value
CCCCCCCC(=O)CCCCCC/C=C/[C@H](C(=O)N[C@@H](Cc1ccc(OCC=C(C)C)cc1)C(=O)O)[C@@](O)(CC(=O)O)C(=O)O,CC50,[1],> 5 µM
CCCCCCCC(=O)CCCCCC/C=C/[C@H](C(=O)N[C@@H](Cc1ccc(-c2cccc(OC)c2)cc1)C(=O)[O-])[C@@](O)(CC(=O)[O-])C(=O)[O-].[Na+].[Na+].[Na+],half-life,[2],888 min
same,Cmax,[3],351 ng/mL
same,Cmax,[4],5920 ng/mL
same,AUC,[5],2590 ng·h/mL
same,half-life,[6],1280 min
same,MRT,[7],16.1 h
same,MRT,[8],12.9 h
same,AUC,[9],82900 ng·h/mL
CC#CCOc1ccc(C[C@H](NC(=O)[C@@H](/C=C/CCCCCCC(=O)CCCCCCC)[C@@](O)(CC(=O)[O-])C(=O)[O-])C(=O)[O-])cc1.[Na+].[Na+].[Na+],half-life,[2],239 min
same,Cmax,[3],604 ng/mL
same,Cmax,[4],7100 ng/mL
same,AUC,[5],3050 ng·h/mL
same,half-life,[6],285 min
same,MRT,[7],7.3 h
same,MRT,[8],5.48 h
same,AUC,[9],49600 ng·h/mL
CCCCCCCC(=O)CCCCCC/C=C/[C@H](C(=O)N[C@@H](Cc1ccc(OCc2ccccc2)cc1)C(=O)[O-])[C@@](O)(CC(=O)[O-])C(=O)[O-].[Na+].[Na+].[Na+],half-life,[2],589 min
same,Cmax,[3],209 ng/mL
same,Cmax,[4],6590 ng/mL
same,AUC,[5],2690 ng·h/mL
same,half-life,[6],1640 min
same,MRT,[7],17 h
same,MRT,[8],13.6 h
same,AUC,[9],100000 ng·h/mL
CCCCCCCC(=O)CCCCCC/C=C/[C@H](C(=O)N[C@@H](CC1CCCCC1)C(=O)O)[C@@](O)(CC(=O)O)C(=O)O,IC50,[10],> 5000 nM
same,CC50,[1],> 5 µM
CCCCCCCC(=O)CCCCCC/C=C/[C@H](C(=O)N[C@@H](Cc1cccc2ccccc12)C(=O)O)[C@@](O)(CC(=O)O)C(=O)O,IC50,[10],> 1000 nM
same,CC50,[1],> 1 µM
CCCCCCCC(=O)CCCCCC/C=C/[C@H](C(=O)N[C@@H](Cc1ccc2ccccc2c1)C(=O)O)[C@@](O)(CC(=O)O)C(=O)O,IC50,[10],14 nM
same,CC50,[1],> 5 µM
CCCCCCCC(=O)CCCCCC/C=C/[C@H](C(=O)N[C@@H](Cc1ccc(OC)cc1)C(=O)O)[C@@](O)(CC(=O)O)C(=O)O,IC50,[10],6.4 nM
same,CC50,[1],> 5 µM
CCCCCCCC(=O)CCCCCC/C=C/[C@H](C(=O)N[C@@H](Cc1ccc(OCCC)cc1)C(=O)O)[C@@](O)(CC(=O)O)C(=O)O,IC50,[10],2.6 nM
same,CC50,[1],> 5 µM
CCCCCCCC(=O)CCCCCC/C=C/[C@H](C(=O)N[C@@H](Cc1ccc(OCCCC)cc1)C(=O)O)[C@@](O)(CC(=O)O)C(=O)O,IC50,[10],1.2 nM
same,CC50,[1],> 5 µM
CC#CCOc1ccc(C[C@H](NC(=O)[C@@H](/C=C/CCCCCCC(=O)CCCCCCC)[C@@](O)(CC(=O)O)C(=O)O)C(=O)O)cc1,IC50,[10],1.2 nM
same,CC50,[1],> 5 µM
CCCCCCCC(=O)CCCCCC/C=C/[C@H](C(=O)N[C@@H](Cc1ccc(OCCCN)cc1)C(=O)O)[C@@](O)(CC(=O)O)C(=O)O,IC50,[10],38 nM
same,CC50,[1],> 1 µM
CCCCCCCC(=O)CCCCCC/C=C/[C@H](C(=O)N[C@@H](Cc1ccc(Oc2ccccc2)cc1)C(=O)O)[C@@](O)(CC(=O)O)C(=O)O,IC50,[10],1.9 nM
same,CC50,[1],> 5 µM
CCCCCCCC(=O)CCCCCC/C=C/[C@H](C(=O)N[C@@H](Cc1ccc(OCc2ccccc2)cc1)C(=O)O)[C@@](O)(CC(=O)O)C(=O)O,IC50,[10],0.32 nM
same,CC50,[1],> 5 µM
CCCCCCCC(=O)CCCCCC/C=C/[C@H](C(=O)N[C@@H](Cc1ccc(-c2ccccc2)cc1)C(=O)O)[C@@](O)(CC(=O)O)C(=O)O,IC50,[10],1.6 nM
same,CC50,[1],> 5 µM
CCCCCCCC(=O)CCCCCC/C=C/[C@H](C(=O)N[C@@H](Cc1ccc(-c2cccc(OC)c2)cc1)C(=O)O)[C@@](O)(CC(=O)O)C(=O)O,IC50,[10],2.6 nM
same,CC50,[1],> 1 µM
CCCCCCCC(=O)CCCCCC/C=C/[C@H](C(=O)N[C@@H](Cc1ccc(-c2cccnc2)cc1)C(=O)O)[C@@](O)(CC(=O)O)C(=O)O,IC50,[10],10 nM
same,CC50,[1],> 1 µM
CCCCCCC(=O)CCCCCC/C=C/[C@H](C(=O)N[C@@H](Cc1ccc(OCCC(C)C)cc1)C(=O)O)[C@@](O)(CC(=O)O)C(=O)O,IC50,[10],19 nM
same,CC50,[1],> 1 µM
CCCC(=O)CCCCCC/C=C/[C@H](C(=O)N[C@@H](Cc1ccc(OCCC(C)C)cc1)C(=O)O)[C@@](O)(CC(=O)O)C(=O)O,IC50,[10],800 nM
same,CC50,[1],> 5 µM
CCCCCCCCCC(=O)CCCC/C=C/[C@H](C(=O)N[C@@H](Cc1ccc(OCCC(C)C)cc1)C(=O)O)[C@@](O)(CC(=O)O)C(=O)O,IC50,[10],5.1 nM
same,CC50,[1],> 1 µM
CCCCCC(=O)CCCCCCCC/C=C/[C@H](C(=O)N[C@@H](Cc1ccc(OCCC(C)C)cc1)C(=O)O)[C@@](O)(CC(=O)O)C(=O)O,IC50,[10],1.4 nM
same,CC50,[1],> 1 µM
C=CCCCCCC(=O)CCCCCC/C=C/[C@H](C(=O)N[C@@H](Cc1ccc(OCCC(C)C)cc1)C(=O)O)[C@@](O)(CC(=O)O)C(=O)O,IC50,[10],6.1 nM
same,CC50,[1],> 1 µM
CC(C)CCCCC(=O)CCCCCC/C=C/[C@H](C(=O)N[C@@H](Cc1ccc(OCCC(C)C)cc1)C(=O)O)[C@@](O)(CC(=O)O)C(=O)O,IC50,[10],5.7 nM
same,CC50,[1],> 1 µM
CC(C)CCOc1ccc(C[C@H](NC(=O)[C@@H](/C=C/CCCCCCC(=O)Cc2ccccn2)[C@@](O)(CC(=O)O)C(=O)O)C(=O)O)cc1,IC50,[10],> 1000 nM
same,CC50,[1],> 1 µM
CC(C)CCOc1ccc(C[C@H](NC(=O)[C@@H](/C=C/CCCCCCC(=O)CCc2ccccc2)[C@@](O)(CC(=O)O)C(=O)O)C(=O)O)cc1,IC50,[10],290 nM
same,CC50,[1],> 1 µM
CC(C)CCOc1ccc(C[C@H](NC(=O)[C@@H](/C=C/CCCCCCC(=O)CCC2CCCCC2)[C@@](O)(CC(=O)O)C(=O)O)C(=O)O)cc1,IC50,[10],32 nM
same,CC50,[1],> 1 µM
CCCCCCCC(=O)CCCCCC/C=C/[C@H](C(=O)N[C@H](Cc1ccc(OCCC(C)C)cc1)C(=O)O)[C@@](O)(CC(=O)O)C(=O)O,IC50,[10],> 5000 nM
same,CC50,[1],> 5 µM
CCCCCCCC(=O)CCCCCC/C=C/[C@H](C(=O)NCCc1ccc(OCCC(C)C)cc1)[C@@](O)(CC(=O)O)C(=O)O,IC50,[10],1000 nM
same,CC50,[1],> 5 µM
CCCCCCCC(=O)CCCCCC/C=C/[C@H](C(=O)N[C@@H](Cc1ccc(OCCCC(C)C)cc1)C(=O)O)[C@@](O)(CC(=O)O)C(=O)O,IC50,[10],12 nM
same,CC50,[1],> 1 µM
CCCCCCCC(=O)CCCCCC/C=C/[C@H](C(=O)N[C@@H](Cc1ccccc1)C(=O)O)[C@@](O)(CC(=O)O)C(=O)O,IC50,[10],17 nM
same,CC50,[1],13.9 µM
CCCCCCCC(=O)CCCCCC/C=C/[C@H](C(=O)N[C@@H](Cc1cccs1)C(=O)O)[C@@](O)(CC(=O)O)C(=O)O,IC50,[10],490 nM
same,CC50,[1],> 1 µM
CCCCCCCC(=O)CCCCCC/C=C/[C@H](C(=O)N[C@@H](Cc1ccc(OCCC(C)C)cc1)C(=O)O)[C@@](O)(CC(=O)O)C(=O)O,IC50,[10],1.4 nM
same,CC50,[1],> 5 µM
CCCCCCCC(=O)CCCCCCCC[C@H](C(=O)N[C@@H](Cc1ccc(OCCC(C)C)cc1)C(=O)O)[C@@](O)(CC(=O)O)C(=O)O,IC50,[10],150 nM
same,CC50,[1],> 5 µM
CCCCCCCCCCCCCC/C=C/[C@H](C(=O)NC(Cc1ccc(OCC=C(C)C)cc1)C(=O)O)[C@@](O)(CC(=O)O)C(=O)O (some centres undefined),IC50,[10],155 nM
same,CC50,[1],> 50 µM
CCCCCCCCC(=O)CCCCCC/C=C/[C@H](C(=O)N[C@@H](Cc1ccc(OCCC(C)C)cc1)C(=O)O)[C@@](O)(CC(=O)O)C(=O)O,IC50,[10],6.9 nM
same,CC50,[1],> 50 µM
CCCCCCCC(O)CCCCCC/C=C/[C@H](C(=O)N[C@@H](Cc1ccc(OCCC(C)C)cc1)C(=O)O)[C@@](O)(CC(=O)O)C(=O)O (mixture of isomers),IC50,[10],25 nM
same,CC50,[1],> 1 µM
